In ChEMBL document CHEMBL2093137, “WHO-TDR NTD Screening”:
≈ marks a conversion by molar mass, not a printed value.

Tests used:
Plasmodium falciparum K1 = assay: WHO-TDR: Malaria; type: functional, organism-based, Homo sapiens; conditions: Erythrocyte
Summary of the method: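 Following previously published standard procedures, with a reference drug serving as positive control, compounds were tested on the Plasmodium falciparum K1 strain inside human red blood cells. The 10,000-compound diverse set came from Life Chemicals after filtering for drug-likeness and reactive groups. Potency against the parasite appears as IC50.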

Brugia malayi = assay: WHO-TDR: Lymphatic Filariasis; type: functional; set-up: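 tested at 10 µM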
Summary of the method: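 In a whole-organism assay, Brugia malayi microfilariae were screened against a diverse Life Chemicals library that had been filtered for drug-likeness and reactive groups. That library comprised 10,000 compounds. Activity is expressed as percent inhibition and as IC50.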

Schistosoma mansoni = assay: WHO-TDR: Schistosomiasis; type: functional; set-up: concentration or dose not given beside the values
Summary of the method: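 In this whole-organism assay, larval and/or adult worms of Schistosoma mansoni (Puerto Rican strain) were exposed to compounds from a diverse Life Chemicals library of 10,000 members. A reference drug served as positive control. Activity is stated as percent inhibition and IC50.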

Trypanosoma cruzi = assay: WHO-TDR: Chagas disease; type: functional, organism-based, Homo sapiens; conditions: MRC5
Summary of the method: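 Intracellular amastigotes of the Trypanosoma cruzi Tulahuen CL2 beta-galactosidase strain, grown in MRC-5SV2 human lung fibroblast host cells, were tested in a whole-organism screen. The compounds came from a 10,000-member diverse Life Chemicals library that had been filtered for drug-likeness and reactive groups. Previously published standard procedures were followed, with a reference drug as positive control, and potency is reported as IC50.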

Leishmania infantum = assay: WHO-TDR: Leishmaniasis; type: functional, organism-based, Mus musculus; conditions: Macrophage
Summary of the method: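 Following previously published standard procedures, a whole-organism screen was run on Leishmania infantum MHOM/MA(BE)/67 amastigotes within murine peritoneal macrophages, with a reference drug as positive control. The 10,000 compounds tested formed a diverse Life Chemicals library filtered for drug-likeness and reactive groups. Potency against the parasite is reported as IC50.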

[1] = test system: Trypanosoma brucei brucei; assay: WHO-TDR: Human African Trypanosomiasis (HAT); type: functional, organism-based; conditions: Squib-427
Summary of the method: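 Bloodstream forms of the Trypanosoma brucei Squib 427 strain were tested in a whole-organism screen with a diverse library from Life Chemicals of 10,000 compounds. Before screening, the library was filtered for drug-likeness and for reactive groups. The assay used previously published standard procedures and included reference drugs as positive controls. Potency against the parasite is expressed as IC50.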

Onchocerca ochengi = assay: WHO-TDR: Onchocerciasis; type: functional; set-up: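 at 12.5 µM on microfilariae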
Summary of the method: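 Microfilariae of Onchocerca ochengi or Onchocerca lienalis, animal pathogens standing in for the human parasite, were exposed to compounds in a whole-organism screen. The compounds came from a 10,000-compound diverse Life Chemicals library filtered for drug-likeness and reactive groups. Results are expressed as percent inhibition and IC50.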

[2] = WHO-TDR: Cytotoxicity; type: toxicity, cell-based; conditions: human, MRC5 cells

| Structure (SMILES) | IC50 (Plasmodium falciparum K1) [µg/mL] | % Inhibition (Brugia malayi) [%] | % Inhibition (Schistosoma mansoni) [%] | IC50 (Trypanosoma cruzi) [µg/mL] | IC50 (Leishmania infantum) [µg/mL] | IC50 [1] [µg/mL] | % Inhibition (Onchocerca ochengi) [%] | IC50 [2] [µg/mL] |
| --- | --- | --- | --- | --- | --- | --- | --- | --- |
| O=C(COc1ccc(Cl)cc1)NCCCn1nc(-c2ccc(F)cc2)ccc1=O | > 12.5 | 0 | 16.7 | > 12.5 | > 12.5 | > 12.5 | 100 | > 12.5 |
| CCn1ccc(C(=O)Nc2ccc(C)cc2C(=O)c2ccccc2)n1 | > 10 | 0 | 0 | > 10 | > 10 | > 10 | 100 | > 10 |
| CCn1nc(C(=O)Nc2nnc(-c3ccc4c(c3)CCCC4)o2)cc1C | > 10.5 | 0 | 16.7 | > 10.5 | > 10.5 | > 10.5 | 100 | > 10.5 |
| CCn1nc(C(=O)Nc2nnc(CCSc3ccccc3)o2)cc1C | > 10.7 | 0 | 0 | > 10.7 | > 10.7 | > 10.7 | 100 | > 10.7 |
| CC(=O)c1sc(NC(=O)C2CCCCN2S(C)(=O)=O)nc1-c1ccccc1 (stereo not given) | > 12.2 | 0 | 0 | 4.06 (≈ 9.97 µM) | > 12.2 | 3.12 (≈ 7.67 µM) | 100 | > 12.2 |
| CS(=O)(=O)N1CCCCC1C(=O)Nc1nc(-c2ccc(F)cc2)cs1 (stereo not given) | > 11.5 | 0 | 0 | 3.82 (≈ 9.95 µM) | > 11.5 | 5.4 (≈ 14.1 µM) | 100 | > 11.5 |
| CS(=O)(=O)N1CCCCC1C(=O)Nc1nc(-c2nc3ccccc3s2)cs1 (stereo not given) | > 12.7 | 0 | 0 | > 12.7 | > 12.7 | > 12.7 | 100 | > 12.7 |
| CCOC(=O)c1sc(NC(=O)C2CCCCN2S(C)(=O)=O)cc1C (stereo not given) | > 11.2 | 0 | 0 | 3.69 (≈ 9.86 µM) | > 11.2 | 3.82 (≈ 10.2 µM) | 100 | > 11.2 |
| CS(=O)(=O)N1CCCCC1C(=O)Nc1nc2c(Cl)c(Cl)ccc2s1 (stereo not given) | > 12.2 | 0 | 0 | > 12.2 | > 12.2 | > 12.2 | 100 | > 12.2 |
| CCc1cccc2sc(NC(=O)C3CCCCN3S(C)(=O)=O)nc12 (stereo not given) | > 11 | 0 | 0 | 3.8 (≈ 10.3 µM) | > 11 | 3.09 (≈ 8.4 µM) | 100 | > 11 |
| CS(=O)(=O)N1CCCC1C(=O)Nc1nc(-c2ccc(Cl)s2)cs1 (stereo not given) | 3.6 (≈ 9.18 µM) | 0 | 0 | > 11.8 | > 11.8 | > 11.8 | 100 | > 11.8 |
| CCOC(=O)c1sc(NC(=O)C2CCCN2S(C)(=O)=O)nc1-c1ccccc1 (stereo not given) | > 12.7 | 0 | 0 | > 12.7 | > 12.7 | > 12.7 | 100 | > 12.7 |
| COc1ccc(-c2ccc(=O)n(CCCNC(=O)Cc3ccc(F)cc3)n2)cc1 | > 11.9 | 0 | 0 | > 11.9 | > 11.9 | > 11.9 | 100 | 11.3 (≈ 28.7 µM) |
| Cc1ccc(-c2ccc(=O)n(CCCNS(=O)(=O)c3ccc(Cl)s3)n2)cc1 | > 12.7 | 0 | 0 | > 12.7 | > 12.7 | > 12.7 | 100 | 5.29 (≈ 12.5 µM) |
| O=c1ccc(-c2ccc(F)cc2)nn1CCCNS(=O)(=O)c1cc(F)ccc1F | > 12.7 | 0 | 0 | > 12.7 | > 12.7 | 4.24 (≈ 10 µM) | 100 | 3.28 (≈ 7.74 µM) |
| O=c1ccc(-c2ccc(F)cc2)nn1CCCNS(=O)(=O)/C=C/c1ccccc1 | 6.97 (≈ 16.9 µM) | 0 | 0 | > 12.4 | > 12.4 | 5.43 (≈ 13.1 µM) | 100 | 6.58 (≈ 15.9 µM) |
| COc1cc(C)ccc1S(=O)(=O)NCCCn1nc(-c2ccc(F)cc2)ccc1=O | > 12.9 | 0 | 0 | > 12.9 | > 12.9 | > 12.9 | 100 | 10 (≈ 23.2 µM) |
| O=C(Nc1ccc(SCC(=O)N2CCc3ccccc32)nn1)c1ccccc1F | > 12.3 | 0 | 0 | > 12.3 | 0.397 (≈ 0.972 µM) | > 12.3 | 0 | > 12.3 |
| O=C(CSc1ccc(NC(=O)c2ccco2)nn1)Nc1ccccc1C(F)(F)F | > 12.7 | 0 | 0 | > 12.7 | > 12.7 | > 12.7 | 100 | > 12.7 |
| CCCc1nnc(NC(=O)CSc2ccc(NC(=O)c3cccs3)nn2)s1 | > 12.6 | 0 | 0 | > 12.6 | 0.408 (≈ 0.97 µM) | > 12.6 | 0 | > 12.6 |
| O=C(CSc1ccc(NC(=O)c2cccs2)nn1)c1ccc(Cl)cc1 | > 11.7 | 0 | 0 | > 11.7 | > 11.7 | > 11.7 | 100 | 3.14 (≈ 8.05 µM) |
| O=C(NCCNC(=O)c1cccc(Cl)c1)c1ccc(NC(=O)c2ccc(F)cc2)cc1 | > 13.2 | 0 | 0 | > 13.2 | 0.427 (≈ 0.971 µM) | > 13.2 | 0 | > 13.2 |
| COc1ccc(C(=O)C2C(=O)N(c3ccccc3)N=C2C)c(OC)c1 (stereo not given) | > 10.2 | 0 | 0 | > 10.2 | > 10.2 | > 10.2 | 100 | > 10.2 |
| O=C(c1ccc2c(c1)OCO2)C1C(=O)N(c2ccccc2)N=C1c1ccccc1 (stereo not given) | > 11.5 | 0 | 0 | > 11.5 | > 11.5 | 3.32 (≈ 8.63 µM) | 100 | 6.6 (≈ 17.2 µM) |
| O=C(c1ccc(Br)o1)C1C(=O)N(c2ccccc2)N=C1c1ccccc1 (stereo not given) | > 12.3 | 0 | 0 | 5.34 (≈ 13.1 µM) | > 12.3 | 4.44 (≈ 10.8 µM) | 100 | > 12.3 |
| CCCCC1CCC(C(=O)NCCn2nc(-c3ccncc3)ccc2=O)CC1 (stereo not given) | > 11.5 | 0 | 0 | 6.12 (≈ 16 µM) | 0.371 (≈ 0.97 µM) | > 11.5 | 0 | 11 (≈ 28.7 µM) |
| O=c1ccc(-c2ccncc2)nn1CCNS(=O)(=O)c1ccc2c(c1)CCCC2 | > 12.3 | 0 | 0 | > 12.3 | > 12.3 | > 12.3 | 100 | > 12.3 |
| O=C(CC(c1ccccc1)c1ccccc1)NCCCn1nc(-c2ccncc2)ccc1=O | 5.95 (≈ 13.6 µM) | 0 | 0 | 5.91 (≈ 13.5 µM) | > 13.2 | 7.53 (≈ 17.2 µM) | 100 | > 13.2 |
| O=c1ccc(-c2ccncc2)nn1CCCNS(=O)(=O)c1ccc2c(c1)CCCC2 | > 12.7 | 0 | 0 | 4.77 (≈ 11.2 µM) | > 12.7 | > 12.7 | 100 | > 12.7 |
| Cc1ccnc(Nc2ccc(NCCNC(=O)c3cccc(C(F)(F)F)c3)nn2)c1 | 1.48 (≈ 3.56 µM) | 0 | 0 | > 12.5 | > 12.5 | > 12.5 | 100 | 9.41 (≈ 22.6 µM) |
